Data from PMC10824694 (Blood Advances, 2023).

How the values were obtained:
[1] = system: BxPC3; assay: cells; type: cell-based; settings: Homo sapiens, BXPC-3, 72 h
[2] = system: OVCAR-5; assay: cells; type: cell-based; settings: Homo sapiens, OVCAR-5, 72 h
[3] = system: MDA-MB-468; assay: cells; type: cell-based; settings: Homo sapiens, MDA-MB-468, 72 h
[4] = system: HOP-62; assay: cells; type: cell-based; settings: Homo sapiens, HOP-62, 72 h
[5] = system: CaPan2; assay: cells; type: cell-based; settings: Homo sapiens, Capan-2, 72 h
[6] = system: SK-MEL-2; assay: cells; type: cell-based; settings: Homo sapiens, SK-MEL-2, 72 h
[7] = system: JB6; assay: cells; type: cell-based; settings: Homo sapiens, JB6, 72 h
[8] = system: DU-145; assay: cells; type: cell-based; settings: Homo sapiens, DU-145, 72 h
[9] = system: UACC-257; assay: cells; type: cell-based; settings: Homo sapiens, UACC-257, 72 h
[10] = target: T1, CAMKIIγ (Homo sapiens, UniProt Q13555); assay: nano-DSF assay with purified CAMKIIγ protein; type: binding; settings: in words
Target sequence in this assay (Q13555 14-272 limits assumed): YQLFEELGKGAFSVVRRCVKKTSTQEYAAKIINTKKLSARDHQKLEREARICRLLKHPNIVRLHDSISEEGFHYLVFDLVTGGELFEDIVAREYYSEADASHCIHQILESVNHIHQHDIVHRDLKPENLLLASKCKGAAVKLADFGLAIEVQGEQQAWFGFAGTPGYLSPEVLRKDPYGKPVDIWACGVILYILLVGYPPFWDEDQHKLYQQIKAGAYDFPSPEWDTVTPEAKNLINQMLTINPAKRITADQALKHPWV

[11] = system: Mutu; assay: cells; type: cell-based; settings: Homo sapiens, 72 h
[12] = system: Namalwa; assay: cells; type: cell-based; settings: Homo sapiens, 72 h
[13] = system: A549/ATCC; assay: cells; type: cell-based; settings: Homo sapiens, A549, 72 h
[14] = system: NCI-H460; assay: cells; type: cell-based; settings: Homo sapiens, NCI-H460, 72 h
[15] = system: MDA-MB-231/ATCC; assay: cells; type: cell-based; settings: Homo sapiens, MDA-MB-231, 72 h
[16] = system: SW-620; assay: cells; type: cell-based; settings: Homo sapiens, SW-620, 72 h
[17] = system: TK-10; assay: cells; type: cell-based; settings: Homo sapiens, TK-10, 72 h
[18] = system: HCC-2998; assay: cells; type: cell-based; settings: Homo sapiens, HCC 2998, 72 h
[19] = system: SN12C; assay: cells; type: cell-based; settings: Homo sapiens, 72 h
[20] = system: RPMI-8226; assay: cells; type: cell-based; settings: Homo sapiens, RPMI-8226, 72 h
[21] = system: HL-60(TB); assay: cells; type: cell-based; settings: Homo sapiens, HL-60, 72 h
[22] = system: NCI-H322M; assay: cells; type: cell-based; settings: Homo sapiens, 72 h
[23] = system: SNB-19; assay: cells; type: cell-based; settings: Homo sapiens, SNB-19, 72 h
[24] = system: SR; assay: cells; type: cell-based; settings: Homo sapiens, 72 h
[25] = system: SF-539; assay: cells; type: cell-based; settings: Homo sapiens, SF-539, 72 h
[26] = system: A498; assay: cells; type: cell-based; settings: Homo sapiens, A498, 72 h
[27] = system: MALME-3M; assay: cells; type: cell-based; settings: Homo sapiens, 72 h
[28] = system: LOX IMVI; assay: cells; type: cell-based; settings: Homo sapiens, 72 h
[29] = system: MOLT-4; assay: cells; type: cell-based; settings: Homo sapiens, MOLT-4, 72 h
[30] = system: FG; assay: cells; type: cell-based; settings: Homo sapiens, 72 h
[31] = system: 786-0; assay: cells; type: cell-based; settings: Homo sapiens, 786-0, 72 h
[32] = system: HT29; assay: cells; type: cell-based; settings: Homo sapiens, HT-29, 72 h
[33] = system: K-562; assay: cells; type: cell-based; settings: Homo sapiens, K562, 72 h
[34] = system: RXF 393; assay: cells; type: cell-based; settings: Homo sapiens, RXF 393, 72 h
[35] = system: SK-OV-3; assay: cells; type: cell-based; settings: Homo sapiens, SK-OV-3, 72 h
[36] = system: SF-268; assay: cells; type: cell-based; settings: Homo sapiens, SF-268, 72 h
[37] = system: OVCAR-4; assay: cells; type: cell-based; settings: Homo sapiens, OVCAR-4, 72 h
[38] = system: PC-3; assay: cells; type: cell-based; settings: Homo sapiens, PC-3, 72 h
[39] = system: OVCAR-8; assay: cells; type: cell-based; settings: Homo sapiens, OVCAR-8, 72 h
[40] = system: H9; assay: cells; type: cell-based; settings: Homo sapiens, H9, 72 h
[41] = system: NCI/ADR-RES; assay: cells; type: cell-based; settings: Homo sapiens, 72 h
[42] = system: ACHN; assay: cells; type: cell-based; settings: Homo sapiens, 72 h
[43] = system: HOP-92; assay: cells; type: cell-based; settings: Homo sapiens, HOP-92, 72 h
[44] = system: KM12; assay: cells; type: cell-based; settings: Homo sapiens, KM12, 72 h
[45] = system: HCT-15; assay: cells; type: cell-based; settings: Homo sapiens, HCT-15, 72 h
[46] = system: DHL6; assay: cells; type: cell-based; settings: Homo sapiens, 72 h
[47] = system: NCI-H23; assay: cells; type: cell-based; settings: Homo sapiens, NCI-H23, 72 h
[48] = system: 371-kinase panel; assay: Kinome screening, HotSpot assay platform; type: biochemical; settings: 10 μM, panel of 371 kinases
Outline: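 The HotSpot platform was run against a 371-kinase panel with test compounds at 1 µM and 10 µM. A hit was a kinase whose activity was inhibited by ≥50%.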

[49] = system: CAKI-1; assay: cells; type: cell-based; settings: Homo sapiens, CAKI-1, 72 h
[50] = system: COLO 205; assay: cells; type: cell-based; settings: Homo sapiens, COLO 205, 72 h
[51] = system: BT-549; assay: cells; type: cell-based; settings: Homo sapiens, BT-549, 72 h
[52] = system: SF-295; assay: cells; type: cell-based; settings: Homo sapiens, SF-295, 72 h
[53] = system: T-47D; assay: cells; type: cell-based; settings: Homo sapiens, T47D, 72 h
[54] = system: SK-MEL-5; assay: cells; type: cell-based; settings: Homo sapiens, SK-MEL-5, 72 h
[55] = system: UACC-62; assay: cells; type: cell-based; settings: Homo sapiens, UACC-62, 72 h
[56] = target: T1, CAMKIIγ; assay: Cellular thermal shift assay; type: cell-based; settings: H9 cells, 5 μM, 1 hour; vs DMSO
Target sequence in this assay (Q13555 whole entry): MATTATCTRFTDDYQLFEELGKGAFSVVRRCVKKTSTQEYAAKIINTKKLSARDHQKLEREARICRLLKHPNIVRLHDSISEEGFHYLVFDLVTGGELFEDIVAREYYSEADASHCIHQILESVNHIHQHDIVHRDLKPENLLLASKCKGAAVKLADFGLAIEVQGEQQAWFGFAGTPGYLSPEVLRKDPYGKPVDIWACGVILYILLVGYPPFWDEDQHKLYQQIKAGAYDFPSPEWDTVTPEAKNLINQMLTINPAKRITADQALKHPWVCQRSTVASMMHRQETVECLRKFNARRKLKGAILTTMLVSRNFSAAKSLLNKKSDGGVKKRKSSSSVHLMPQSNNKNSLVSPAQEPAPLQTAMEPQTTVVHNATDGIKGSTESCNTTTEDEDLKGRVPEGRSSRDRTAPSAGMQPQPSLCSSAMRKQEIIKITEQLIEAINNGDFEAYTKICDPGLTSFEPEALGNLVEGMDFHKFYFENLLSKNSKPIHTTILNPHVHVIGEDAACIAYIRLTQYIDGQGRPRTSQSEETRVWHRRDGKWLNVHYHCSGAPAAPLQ

[57] = system: MDA-MB-435; assay: cells; type: cell-based; settings: Homo sapiens, MDA-MB-435, 72 h
[58] = system: SNB-75; assay: cells; type: cell-based; settings: Homo sapiens, SNB-75, 72 h
[59] = system: H9-derived xenografted tumors; assay: H9 xenograft T-cell lymphoma model in NSG mice; type: in vivo, mouse; settings: oral gavage daily 14 days, BBM 50 mg/kg, PA4 5-15 mg/kg per day
Outline: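 Female 8-week-old NSG mice received 5×10^6 H9 cells in PBS subcutaneously in the right flank. At a tumour volume of ~30 mm³ (day 16), mice were randomised into 5 groups (n = 5 each): PBS 100 μL, or test compound in PBS, given daily by oral gavage for 14 days. Body weight and tumours were measured 3 times weekly. Mice were euthanised on day 30.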

[60] = system: MCF7; assay: cells; type: cell-based; settings: Homo sapiens, MCF7, 72 h
[61] = system: HCT-116; assay: cells; type: cell-based; settings: Homo sapiens, HCT-116, 72 h
[62] = system: HS 578T; assay: cells; type: cell-based; settings: Homo sapiens, 72 h
[63] = system: U251; assay: cells; type: cell-based; settings: Homo sapiens, U-251, 72 h
[64] = system: Panc1; assay: cells; type: cell-based; settings: Homo sapiens, PANC-1, 72 h
[65] = system: M14; assay: cells; type: cell-based; settings: Homo sapiens, M14, 72 h
[66] = system: Rael; assay: cells; type: cell-based; settings: Homo sapiens, 72 h
[67] = Mouse pharmacokinetics study; type: in vivo
Outline: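 Plasma concentration–time profiles were obtained after each route. Absolute oral bioavailability was calculated from the IV and oral data.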

[68] = system: CCRF-CEM; assay: cells; type: cell-based; settings: Homo sapiens, 72 h
[69] = system: NCI-H226; assay: cells; type: cell-based; settings: Homo sapiens, NCI-H226, 72 h
[70] = system: UO-31; assay: cells; type: cell-based; settings: Homo sapiens, UO-31, 72 h
[71] = system: OVCAR-3; assay: cells; type: cell-based; settings: Homo sapiens, OVCAR-3, 72 h
[72] = system: NCI-H522; assay: cells; type: cell-based; settings: Homo sapiens, NCI-H522, 72 h
[73] = system: SK-MEL-28; assay: cells; type: cell-based; settings: Homo sapiens, SK-MEL-28, 72 h
[74] = system: EKVX; assay: cells; type: cell-based; settings: Homo sapiens, 72 h

COc1cc2c3cc1Oc1c(OC)c(OC)cc4c1[C@@H](Cc1ccc(O)c(c1)Oc1ccc(cc1)C[C@@H]3N(C)CC2)N(C)CC4 [BBM, berbamine]
IC50 [1]: 31.9 µM | IC50 [2]: 9.88 µM | IC50 [3]: 10.4 µM | IC50 [4]: 23.8 µM | IC50 [5]: 59.1 µM | IC50 [6]: 16 µM | IC50 [7]: 2.12 µM | IC50 [8]: 27.7 µM | IC50 [9]: 6.5 µM | change of melting temperature of CAMKIIγ protein [10]: did not significantly change the melting temperature | IC50 [11]: 4.64 µM | IC50 [12]: 20.7 µM | IC50 [13]: 18.7 µM | IC50 [14]: 20.5 µM | IC50 [15]: 14.2 µM | IC50 [16]: 12.4 µM | IC50 [17]: 35.8 µM | IC50 [18]: 5.61 µM | IC50 [19]: 41.8 µM | IC50 [20]: 7.83 µM | IC50 [21]: 5.98 µM | IC50 [22]: 20 µM | IC50 [23]: 16.2 µM | IC50 [24]: 5.14 µM | IC50 [25]: 5.25 µM | IC50 [26]: 6.97 µM | IC50 [27]: 9.82 µM | IC50 [28]: 23 µM | IC50 [29]: 10.7 µM | IC50 [30]: 32.6 µM | IC50 [31]: 8.48 µM | IC50 [32]: 6.56 µM | IC50 [33]: 5.11 µM | IC50 [34]: 16.9 µM | IC50 [35]: 13.4 µM | IC50 [36]: 13.8 µM | IC50 [37]: 15.1 µM | IC50 [38]: 7.94 µM | IC50 [39]: 14.6 µM | IC50 [40]: 4.67 µM | IC50 [41]: 24.8 µM | IC50 [42]: 20.8 µM | IC50 [43]: 12.7 µM | IC50 [44]: 17.3 µM | IC50 [45]: 11 µM | IC50 [46]: 15.9 µM | IC50 [47]: 14.9 µM | number of kinases whose activity was reduced by >50% [48]: none | IC50 [49]: 14.2 µM | IC50 [50]: 16 µM | IC50 [51]: 8.64 µM | IC50 [52]: 13.3 µM | IC50 [53]: 15.7 µM | IC50 [54]: 9.9 µM | IC50 [55]: 19.2 µM | CAMKIIγ degradation temperature (CETSA) [56]: did not shift the degradation temperature | IC50 [57]: 13.5 µM | IC50 [58]: 17.6 µM | body weight [59]: did not reduce body weight | IC50 [60]: 9.93 µM | IC50 [61]: 10.2 µM | IC50 [62]: 12.4 µM | IC50 [63]: 10.7 µM | IC50 [64]: 24.8 µM | IC50 [65]: 13.1 µM | IC50 [66]: 5.87 µM | time detected in blood after oral administration ([67]; male Institute of Cancer Research mice): 5 min | area under the curve ([67]; male Institute of Cancer Research mice, plasma): 8478 ± 1150 | bioavailability ([67]; male, ICR (Institute of Cancer Research), mouse, plasma, po): 44.8% | IC50 [68]: 11.4 µM | IC50 [69]: 34.6 µM | IC50 [70]: 9.61 µM | IC50 [71]: 12.3 µM | IC50 [72]: 21.3 µM | IC50 [73]: 15.4 µM | IC50 [74]: 6.38 µM
